# Source: PubChem BioAssay (Johns Hopkins Ion Channel Center)
# Only some compounds are listed: those with a hit (about 3.7% of all), similar ones and a draw of the others.
# hERG rescue = hERG rescue from dofetilide block, primary screen, cell-based, CHO-hERG, FluxOR thallium flux, dofetilide IC70 | dofetilide IC70 present | activation (rescue from dofetilide block), less the hit threshold, % at 10 µM | Voltage-gated inwardly rectifying potassium channel KCNH2 (Homo sapiens), Q12809 | 0.51% of 310,000 active;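 active means activation above the mean of controls blocked by dofetilide plus 5 SD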;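 further: thallium influx through hERG after potassium depolarization seen as dye fluorescence rise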
# KCNK9 inh = KCNK9 potassium channel inhibitors, primary screen, HEK293 cells, thallium flux; FluxOR thallium flux fluorescence; active compounds read low; B-score at 10 µM; 1.2% of 310,000 active; Potassium channel subfamily K member 9 (Homo sapiens), Q9NPC2;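 active means ratio B-score over 3 SD below the library mean, with starting fluorescence within 5 SD of its mean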;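 further: negative B-score means less thallium flux so channel inhibition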
# Target sequence (Q9NPC2 whole entry, looked up): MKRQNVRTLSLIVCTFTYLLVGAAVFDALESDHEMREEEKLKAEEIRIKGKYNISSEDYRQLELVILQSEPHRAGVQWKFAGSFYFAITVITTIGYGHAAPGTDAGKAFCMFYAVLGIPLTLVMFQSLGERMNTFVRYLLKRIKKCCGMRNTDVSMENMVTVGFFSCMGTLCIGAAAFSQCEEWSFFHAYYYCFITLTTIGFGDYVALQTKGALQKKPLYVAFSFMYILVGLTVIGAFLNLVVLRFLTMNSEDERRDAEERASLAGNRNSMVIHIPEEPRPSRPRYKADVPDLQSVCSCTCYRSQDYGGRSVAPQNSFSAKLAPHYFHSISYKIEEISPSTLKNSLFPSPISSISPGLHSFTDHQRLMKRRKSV
# KCNQ1 block = inhibitors of human KCNQ1 channel, primary screen, cell-based, thallium flux, high-throughput; CHO-K1 KCNQ1, FluxOR thallium flux fluorescence; active compounds read high; B-score at 10 µM; 1.3% of 310,000 active; Potassium voltage-gated channel subfamily KQT member 1 (Homo sapiens), P51787;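 active means compounds whose thallium flux B-score, printed positive for inhibition, exceeds three library SD while starting fluorescence stays within three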;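 further: channel opened by potassium depolarization with thallium stimulus after 20 min compound exposure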
# KCNK3 block = human KCNK3 channel inhibitors, primary screen, CHO cells, FluxOR thallium flux, B-score | Potassium channel subfamily K member 3 (Homo sapiens), O14649 | FluxOR fluorescence; active compounds read low | B-score at 10 µM | 0.84% of 340,000 active | AID 602410, 2012;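 active means B-score under library mean minus 4 SD, starting fluorescence ratio at most library mean plus 5 SD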;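 further: more negative B-score means stronger inhibition of thallium flux through KCNK3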
# Kir21 block = inhibitors of mouse Kir2.1 inward-rectifier potassium channel; B-score at 10 µM; AID 1672, 2009; Inward rectifier potassium channel 2 (Mus musculus), P35561; HEK293-Kir2.1, FluxOR thallium flux fluorescence; active compounds read low; 0.85% of 310,000 active;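 active means fluorescence ratio B-score at or below minus 3 SD of library scores, with starting-brightness B-score within 2 SD, cut at about -4.2 in these data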;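 further: channel flux triggered by added potassium and thallium sulfate stimulus; B-score of peak minus minimum fluorescence over baseline after thallium stimulus; more negative B-score means stronger Kir2.1 block with less thallium influx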
# KCNQ1 pot = potentiators or activators of KCNQ1 channel, primary screen, cell-based, thallium flux, high-throughput. CHO-K1 KCNQ1, thallium flux FluxOR fluorescence; active compounds read high. B-score at 10 µM. 0.35% of 310,000 active;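 active means fluorescence ratio B-score, a plate-corrected score, at least three library SD, with initial intensity B-score within 5 SD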
#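 Test system: CHO-K1 cells stably expressing KCNQ1 / Medium: assay buffer / Also added: depolarizing K+/Tl+ stimulus, K2SO4 and Tl2SO4 each 12.5 mM in 5x stock / Incubation: 90 min dye loading and 20 min compound exposure, both at room temperature / Signal: thallium influx via FluxOR fluorescence, kinetic imaging / Evaluation: B score of baseline-normalized fluorescence ratio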
# KCNK3 confirm = retest of human KCNK3 channel inhibitors, confirmation, CHO cells, FluxOR thallium flux, triplicate. shares compounds with KCNK3 block. ratio percent of control, % at 10 µM. 99% of 2,400 active. AID 651638, 2012. FluxOR fluorescence; 0% buffer, 100% carvedilol maximal block;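 active means ratio percent of control, averaged over triplicates, above buffer control mean plus 5 SD, cut at about 64% in these data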;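 further: ratio is the fluorescence rise from min to max over baseline after thallium stimulus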
# KCNK3 uninduced = thallium flux inhibition in non-induced cells, primary screen, counter-screen for KCNK3 inhibitor project, cell-based, non-induced KCNK3 line, FluxOR thallium, triplicate. shares compounds with KCNK3 block. non-induced KCNK3 parental cells; active compounds read low. thallium flux ratio (lower = more inhibition) at 10 µM. 40% of 2,400 active;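 active means thallium flux ratio, averaged over three wells, more than 5 SD below the buffer control mean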;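 further: host cells are CHO cells without KCNK3 induction; ratio is peak minus trough fluorescence over baseline then normalized to buffer controls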
# Active calls of the source: *; i = inactive; . = no result shown.
SMILES,hERG rescue,KCNK9 inh,KCNQ1 block,KCNK3 block,Kir21 block,KCNQ1 pot,KCNK3 confirm,KCNK3 uninduced
Cc1ccccc1Nc1nnc(SCC(=O)NCC2CCCO2)s1 (centres undefined),.,.,.,i,.,.,.,.
CCn1c2ccccc2c2cc(NC(=O)c3cc(C)on3)ccc21,-8,i,i,-10*,0.14,i,123*,0.16*
Cc1ccccc1-c1nnn(Cc2ccc(F)cc2Cl)n1,-11,i,i,-9*,1.1,i,101*,i
O=C(Nc1cc(Cl)ccc1N1CCCCC1)c1cccs1,-2,-7.3*,i,-14*,-0.95,i,128*,0.12*
O=C(Nc1ccc(Cl)cn1)c1ccc2ccccc2n1,-7,i,i,-8.7*,0,i,93*,i
CCOC(=O)c1cc(C#N)c(SCC(=O)c2cc(C#N)c(SC)nc2C)nc1C,-1,i,i,-11*,1.1,i,107*,0.14*
CCOC(=O)CCN(C(=O)Nc1ccccc1)C1CCCCC1,.,.,.,i,.,.,.,.
CCN(CC)S(=O)(=O)c1ccc(C)c(NC(=S)N2CCN(C/C=C/c3ccccc3)CC2)c1,-17,i,i,-11*,-0.3,i,101*,i
CCCCCC(O)(c1ccc(OCC)cc1)C(CN1CCOCC1)c1ccccc1 (centres undefined),-4,i,i,i,0.48,i,.,.
Cc1ccc(NC(=O)CNc2cccc(S(=O)(=O)N3CCCCC3)c2)cc1F,-17,-7.6*,i,i,-3.2,i,96*,i
C=CCn1c(Sc2ncc([N+](=O)[O-])s2)n[nH]c1=O,-12,i,7*,-9.3*,0.12,i,144*,0.083*
CCOC(=O)c1cn(Cc2ccccc2)nc1-c1ccccc1,-8,i,i,i,1.6,i,.,.
CC(C)C(=O)Nc1ccc2c(c1)nc(CCN1CCN(c3ccccn3)CC1)n2C,-6,i,i,i,-1.4,i,.,.
CC(=O)c1cn(CCOc2ccc(F)cc2)c2ccccc12,-7,i,i,-9*,-2.4,i,104*,i
O=C(O)C1=C[C@@H](C2CCCCC2)C[C@@H](OCCCCO)O1,-5,i,i,i,0.73,i,.,.
COc1ccccc1C(=O)Nc1ccccc1SC(=O)c1ccccc1OC,-20,-13*,i,-9.4*,0.11,i,113*,i
S=C(NCc1ccccc1)NCc1cccc(Cl)c1,-15,i,i,i,-3.1,i,.,.
CN1c2ccccc2-c2nc3ccccc3n2C1c1ccccn1 (centres undefined),-6,i,i,-9.7*,-0.79,i,95*,i
O=C(CCSc1ccccc1)Nc1nc2c(s1)COc1ccccc1-2,-21,i,i,-9.4*,2.4,i,105*,i
CCOC(=O)c1nc(C)nc(Sc2n[nH]c(-c3cc(C(F)(F)F)cc(C(F)(F)F)c3)n2)c1C,-11,i,6*,-9.4*,-0.29,i,102*,0.12*
O=C(NCCc1ccc(F)cc1)Nc1ccc([N+](=O)[O-])cc1,-16,i,i,i,1.6,i,.,.
COc1ccc(NC2CCCN(C(=O)CCc3scnc3C)C2)cc1 (centres undefined),-7,i,i,i,-0.22,i,.,.
COc1cccc(CNC(=S)Nc2ccc(Cl)cc2C)c1,-2,i,i,i,-0.64,i,.,.
CCOC(=O)CCSc1nc(C(C)(C)C)cc(C(F)(F)F)c1C#N,-13,i,6*,-8.9*,0,i,131*,0.13*
Cc1ccc(S(=O)(=O)N(CC(=O)NCCC2=CCCCC2)Cc2ccccc2F)cc1,-9,i,i,-9.4*,0.62,i,116*,i
SMILES,hERG rescue,KCNK9 inh,KCNQ1 block,KCNK3 block,Kir21 block,KCNQ1 pot,KCNK3 confirm,KCNK3 uninduced
CC(=O)c1cccc(NC(=O)CSc2nnc(-c3ccncc3)o2)c1,.,.,.,i,.,.,.,.
Cc1ccc(NC(=O)COc2ccccc2C(N)=O)cc1S(=O)(=O)N1CCCCCC1,.,.,.,i,.,.,.,.
CC1CCCN(S(=O)(=O)CCNC(=O)c2ccccc2)C1 (centres undefined),-16,i,i,i,-0.88,i,.,.
Cc1ccc(S(=O)(=O)N(C)c2ccc(OC(=O)COc3ccccc3)cc2)cc1,.,.,.,i,.,.,.,.
Cc1sc2nc(C3CC3)nc(N3CCN(C(=O)c4ccc(Cl)cc4)CC3)c2c1C,-7,i,6*,-13*,-0.29,i,96*,0.15*
C=C(C)c1nc(Oc2ccccc2)nc(Oc2ccccc2)n1,.,.,.,i,.,.,.,.
COc1ccc(CNC(=O)[C@@H](NC(=O)C2CCN(C(=O)[C@@H](N)CCSC)CC2)C(C)C)cc1,-7,i,i,i,0.27,i,.,.
Cc1cc(C)cc(NC(=S)N(CCN2CCCCC2)Cc2ccco2)c1,-3,i,i,-8.9*,-1.9,i,90*,i
Cc1cccc(NS(=O)(=O)c2cc(C(=O)NCCC3=CCCCC3)ccc2Cl)c1,-6,i,i,-12*,0.04,i,118*,0.15*
CCn1c2ccccc2c2cc(NC(=O)c3ccc(Br)o3)ccc21,-10,i,i,-11*,-1.3,i,116*,i
CCCOc1cc(C)c(Cl)cc1S(=O)(=O)N(CC)CC,0,i,i,-11*,-3.3,i,99*,i
O=C(Nc1ncccc1Cl)c1cc2ccccc2o1,-6,i,i,i,-0.7,i,.,.
